Reference: ChEMBL document CHEMBL1151761, “Radiohalogenated prostate-specific membrane antigen (PSMA)-based ureas as imaging agents for prostate cancer” (J Med Chem, 2008)

Legend:
[1] = Biodistribution in PC3 flu tumor of PSMA expressing human PC3 PIP and PSMA deficient human PC3 flu cells xenografted SCID mouse at 2 uCi, iv after 60 mins; assay type: ADME, organism-based; settings: in vivo, 1 h
Procedure, shortened: (§1)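 Male SCID mice carried subcutaneous PSMA+ PC-3 PIP (left shoulder) and PC-3 flu (right shoulder) xenografts, 1-5 × 10^6 cells in HBSS, and were used at 3-5 mm tumor diameter. Tail-vein injection of 2 µCi radioligand; four mice per time point, killed by cervical dislocation. %ID/g from a standard dilution of the dose, decay-corrected, mean ± SD; PIP tumor:organ ratios.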

[2] = Biodistribution in PC3 flu tumor of PSMA expressing human PC3 PIP and PSMA deficient human PC3 flu cells xenografted SCID mouse at 2 uCi, iv after 30 mins; assay type: ADME, organism-based; settings: in vivo, 0.5 h; procedure, shortened: as §1
[3] = Biodistribution in large intestine of PSMA expressing human PC3 PIP and PSMA deficient human PC3 flu cells xenografted SCID mouse at 2 uCi, iv after 60 mins; assay type: ADME, organism-based; settings: in vivo, 1 h; procedure, shortened: as §1
[4] = target: T1, Glutamate carboxypeptidase 2 (Homo sapiens, UniProt Q04609); experiment: Inhibition of PSMA in human LNCaP cell extract using [3H]NAAG by radiometric assay; assay type: cell-free
[5] = target: T1, Glutamate carboxypeptidase 2; experiment: Inhibition of PSMA in human LNCaP cell extract using [3H]NAAG by fluorescence-based assay; assay type: cell-free
[6] = Biodistribution in PC3 PIP tumor of PSMA expressing human PC3 PIP and PSMA deficient human PC3 flu cells xenografted SCID mouse at 2 uCi, iv after 30 mins; assay type: ADME, organism-based; settings: in vivo, 0.5 h; procedure, shortened: as §1
[7] = Biodistribution in large intestine of PSMA expressing human PC3 PIP and PSMA deficient human PC3 flu cells xenografted SCID mouse at 2 uCi, iv after 5 hrs; assay type: ADME, organism-based; settings: in vivo; procedure, shortened: as §1
[8] = Biodistribution in large intestine of PSMA expressing human PC3 PIP and PSMA deficient human PC3 flu cells xenografted SCID mouse at 2 uCi, iv after 2 hrs; assay type: ADME, organism-based; settings: in vivo; procedure, shortened: as §1
[9] = Biodistribution in small intestine of PSMA expressing human PC3 PIP and PSMA deficient human PC3 flu cells xenografted SCID mouse at 2 uCi, iv after 30 mins; assay type: ADME, organism-based; settings: in vivo, 0.5 h; procedure, shortened: as §1
[10] = Biodistribution in small intestine of PSMA expressing human PC3 PIP and PSMA deficient human PC3 flu cells xenografted SCID mouse at 2 uCi, iv after 2 hrs; assay type: ADME, organism-based; settings: in vivo; procedure, shortened: as §1
[11] = Biodistribution in PC3 flu tumor of PSMA expressing human PC3 PIP and PSMA deficient human PC3 flu cells xenografted SCID mouse at 2 uCi, iv after 5 hrs; assay type: ADME, organism-based; settings: in vivo; procedure, shortened: as §1
[12] = Biodistribution in small intestine of PSMA expressing human PC3 PIP and PSMA deficient human PC3 flu cells xenografted SCID mouse at 2 uCi, iv after 5 hrs; assay type: ADME, organism-based; settings: in vivo; procedure, shortened: as §1
[13] = Biodistribution in large intestine of PSMA expressing human PC3 PIP and PSMA deficient human PC3 flu cells xenografted SCID mouse at 2 uCi, iv after 30 mins; assay type: ADME, organism-based; settings: in vivo, 0.5 h; procedure, shortened: as §1
[14] = Biodistribution in PC3 flu tumor of PSMA expressing human PC3 PIP and PSMA deficient human PC3 flu cells xenografted SCID mouse at 2 uCi, iv after 2 hrs; assay type: ADME, organism-based; settings: in vivo; procedure, shortened: as §1
[15] = Biodistribution in small intestine of PSMA expressing human PC3 PIP and PSMA deficient human PC3 flu cells xenografted SCID mouse at 2 uCi, iv after 60 mins; assay type: ADME, organism-based; settings: in vivo, 1 h; procedure, shortened: as §1

T1 sequence (Q04609 whole entry): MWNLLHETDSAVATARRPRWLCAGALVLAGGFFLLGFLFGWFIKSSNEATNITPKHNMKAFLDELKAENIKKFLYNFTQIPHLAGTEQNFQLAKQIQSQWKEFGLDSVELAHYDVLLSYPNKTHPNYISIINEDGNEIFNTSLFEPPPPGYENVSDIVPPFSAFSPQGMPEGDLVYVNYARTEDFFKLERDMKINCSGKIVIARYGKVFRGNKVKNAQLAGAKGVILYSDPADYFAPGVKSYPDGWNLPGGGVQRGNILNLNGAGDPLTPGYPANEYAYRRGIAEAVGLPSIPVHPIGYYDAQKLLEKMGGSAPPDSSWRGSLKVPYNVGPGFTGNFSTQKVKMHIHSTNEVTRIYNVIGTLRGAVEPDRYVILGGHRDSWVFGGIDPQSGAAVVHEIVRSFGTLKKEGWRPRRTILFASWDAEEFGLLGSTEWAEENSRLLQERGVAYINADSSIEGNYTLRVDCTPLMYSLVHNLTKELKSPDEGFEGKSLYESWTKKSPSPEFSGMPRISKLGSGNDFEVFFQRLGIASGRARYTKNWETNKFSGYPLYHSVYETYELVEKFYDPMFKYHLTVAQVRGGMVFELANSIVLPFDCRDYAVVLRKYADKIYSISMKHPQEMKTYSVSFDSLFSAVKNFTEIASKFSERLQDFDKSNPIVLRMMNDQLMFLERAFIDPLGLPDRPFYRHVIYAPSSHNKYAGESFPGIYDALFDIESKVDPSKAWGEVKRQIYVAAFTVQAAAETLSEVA

SMILES | Drug uptake [1] | Drug uptake [2] | Drug uptake [3] | Ki [4] | Ki [5] | Drug uptake [6] | Drug uptake [7] | Drug uptake [8] | Drug uptake [9] | Drug uptake [10] | Drug uptake [11] | Drug uptake [12] | Drug uptake [13] | Drug uptake [14] | Drug uptake [15]
O=C(O)CC[C@H](NC(=O)N[C@@H](CCCCNC(=O)c1cncc([125I])c1)C(=O)O)C(=O)O | 0.6 % ID/g | 0.8 % ID/g | 0.6 % ID/g | – | – | – | – | – | – | – | – | – | – | – | –
O=C(O)CC[C@H](NC(=O)N[C@@H](CCCCNC(=O)c1ccc(F)cc1)C(=O)O)C(=O)O | – | – | – | 0.256 nM | 0.194 nM | – | – | – | – | – | – | – | – | – | –
O=C(O)CC[C@H](NC(=O)N[C@@H](CCCCNC(=O)c1ccc([125I])cc1)C(=O)O)C(=O)O | 1.2 % ID/g | 1.8 % ID/g | 1 % ID/g | – | – | 8.8 % ID/g | 0.7 % ID/g | 0.6 % ID/g | 4.9 % ID/g | 1.5 % ID/g | 0.6 % ID/g | 1.5 % ID/g | 1.4 % ID/g | 0.7 % ID/g | 3.8 % ID/g
